# Rows were chosen to be rich in hits. Some 2.8% of all compounds tested hit in one or more screens of this group.
# GASC-1 inh: blocks human GASC-1 demethylase activity | Q9H3R0 | 330,000 tested, 0.069% active | inhibition, % at 2.35 µM | AID 2099 | GST-JMJD2C(1-420) H3K9me3 demethylation, DELFIA europium;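 active means more than half of a compound's replicate wells show inhibition beyond 50%, single wells judged on their own value; inconclusive means some, but no more than half, of replicates pass 50% inhibition; inactive means no replicate passes 50% inhibition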;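 further: signal counts dimethyl H3K9 product captured on neutravidin plate; 0% = median of DMSO wells and 100% = 0.3 times that DMSO median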
# Target sequence (Q9H3R0 1-420 limits assumed): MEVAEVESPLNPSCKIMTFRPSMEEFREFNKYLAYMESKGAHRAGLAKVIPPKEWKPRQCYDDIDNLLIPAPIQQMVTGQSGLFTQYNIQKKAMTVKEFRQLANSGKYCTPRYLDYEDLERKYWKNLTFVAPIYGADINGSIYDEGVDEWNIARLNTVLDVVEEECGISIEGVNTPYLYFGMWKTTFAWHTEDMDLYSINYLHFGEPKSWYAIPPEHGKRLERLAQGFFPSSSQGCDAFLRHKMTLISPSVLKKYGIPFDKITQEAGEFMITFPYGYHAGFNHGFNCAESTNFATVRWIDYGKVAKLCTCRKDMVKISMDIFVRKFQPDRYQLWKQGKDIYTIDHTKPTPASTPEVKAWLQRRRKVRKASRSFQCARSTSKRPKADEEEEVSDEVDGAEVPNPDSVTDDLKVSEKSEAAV
# Rtt109 HAT inh: C. albicans Rtt109 histone acetyltransferase inhibition; purified Rtt109/Vps75, ThioGlo CoA-SH fluorescence, 4 h; 330,000 tested, 0.16% active; Q5AAJ8; inhibition, % at 34.9 µM; AID 540336;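 active means inhibition of at least 50% in every replicate; inconclusive means best replicate reaches 50% inhibition but some replicates fall short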
# NR3A LBD binder: modulators (binders) of human NR3A ligand-binding domain; NR3A LBD differential scanning fluorimetry, Tm shift; 0% = protein alone, 100% = glycine-bound protein; AID 1259313; Tm shift relative to glycine control, % at 25 µM; 340,000 tested, 2.5% active;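 active means melting temperature shift of at least 10% of the positive control shift, at one fixed dose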
# T cell HTS: T cell immune modulation candidate. response (vesicle binding), % at 7 µM. 330,000 tested, 0.068% active. AID 2052. 2C CD8+ T cell-vesicle binding, flow cytometry; stronger effect = lower value;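 active means response, share of CD8 T cells binding vesicles, and their 90th percentile fluorescence all below set limits, cut at about 80% in these data, passing the limit was not always enough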;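 further: values below 100% mean blocked vesicle binding to the CD8+ T cells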
#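 Benchmarks: naked versus QL9-loaded vesicles / Assay system: purified 2C TCR transgenic mouse naive CD8+ T cells / Technique: high-throughput flow cytometry with anti-B7-1 and anti-CD8 staining / Timing: Cell–vesicle co-incubation 1.5 h at 37 °C, staining 20 min on ice / Read-out: percent CD8+ FL2 mean versus row control / Probe or stimulus: QL9-loaded Drosophila micro-vesicles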
# Starred values were filed as active, the others as inactive; i = inactive; ? = inconclusive; / = no result given.
SMILES,GASC-1 inh,Rtt109 HAT inh,NR3A LBD binder,T cell HTS
CCN(CC)Cc1ccc(OC)c(Cl)c1,-2,/,14*,206
Cc1ccc(NC(=O)c2cc3ccccc3o2)cc1Cl,-2,3,35*,226
OC(CNCCC1C=Nc2ccccc21)Cn1c2ccc(Cl)cc2c2cc(Cl)ccc21 (stereo not given),-4,-16,27*,927
O=C(Nc1ccc2c(c1)Cc1ccccc1-2)c1cccnc1,8,5,21*,537
C(=N\N1CCN(C2c3ccccc3-c3ccccc32)CC1)/c1ccncc1,-1,2,-5,119
O=S(=O)(NN=Cc1ccc(O)cc1O)c1cc(Cl)c(Cl)cc1Cl,/,12,22*,/
CN1CCN(c2ccc(NC(=O)c3ccc(Br)o3)cc2)CC1,-7,-7,-1,348
NC(=S)n1[nH]c(-c2ccc([N+](=O)[O-])cc2)c(N=Nc2cccc([N+](=O)[O-])c2)c1=O,-2,-1,27*,/
CC(C)(C)c1ccc(C(=O)N2CCN(C(=O)c3cccs3)CC2)cc1,/,1,1,300
Cc1ccc(NC(=O)CSc2nc3ccc(Nc4nc(N5CCOCC5)nc(N5CCOCC5)n4)cc3s2)cc1,-4,3,15*,220
Cc1ccccc1OCc1nc(-c2ccc(NC(=O)c3cccs3)cc2)no1,-3,2,20*,254
S=C(Nc1cccc(Cl)c1Cl)N1CCCC1,2,-8,-1,666
COCCN(C(=O)c1ccc(OCC(C)C)cc1)c1c(N)n(Cc2ccccc2)c(=O)[nH]c1=O,-27,14,/,232
O=C(COc1ccc([N+](=O)[O-])cc1)NCC(c1cccs1)N1CCOCC1 (stereo not given),-4,-1,0,421
COc1ccc(NC(=O)Nc2ccc(Br)c(C)c2)cc1,-2,0,25*,509
CC(=O)Nc1ccc(NC(=O)c2ccc(NS(=O)(=O)c3cccc4cccnc34)cc2)cc1,0,-11,19*,311
O=C(O)CCCC(=O)N1CC(=O)Nc2ccccc21,14,10,0,114
Cc1ccc(S(=O)(=O)NCCC(=O)OCC(=O)NCCc2ccccc2)cc1C,15,2,2,273
Cn1cccc1-c1nc2ccc(NC(=O)c3ccco3)cc2[nH]1,-13,2,-4,202
O=C(N/N=C/c1coc2ccccc2c1=O)c1cccc([N+](=O)[O-])c1,3,5,-5,209
COc1ccccc1/C=C/CN1CCC(Oc2cc(C(=O)NC3CC3)ccc2OC)CC1,-6,15,2,344
Cc1ccc2nc(Cl)c(/C=N/NC(=O)[C@H]3C[C@@H]3c3ccccc3)cc2c1,-5,/,0,186
Cc1ccc(S(=O)(=O)N2CCOC2CNC(=O)C(=O)NCc2ccc(Cl)cc2)cc1 (stereo not given),-8,3,13*,165
COc1cccc(/C=C/C(=O)Nc2ccc3c(c2)OCCO3)c1OC,6,17,20*,551
Cc1cccc(C)c1NC(=O)COC(=O)c1c2c(nc3ccccc13)/C(=C\c1ccc3c(c1)OCO3)CCC2,-3,-22,7,344
SMILES,GASC-1 inh,Rtt109 HAT inh,NR3A LBD binder,T cell HTS
CC(C)(C)NS(=O)(=O)c1ccc(NC(=O)Cc2ccccc2[N+](=O)[O-])cc1,25,/,-3,203
Cc1ccc(C(=O)N/C(=C/c2ccc(Cl)cc2)C(=O)N2CCOCC2)cc1,-2,?,4,156
Cc1cc2c(cc1C)CSC(c1ccc(O)cc1)SC2,1,28,8,595
O=C(Cn1cc(/C=N/NC(=O)c2ccccc2Br)c2ccccc21)Nc1ccc(F)cc1,1,3,10*,274
COc1cc(NC(=O)c2ccccc2Cl)ccc1NC(=O)c1cccs1,-3,11,0,304
CCOCCN1CCN(C2c3ccccc3CSc3ccccc32)CC1 (stereo not given),15,7,-1,150
O=C(O)CCCCCN1C(=O)/C(=C\c2cn(-c3ccccc3)nc2-c2cccs2)SC1=S,4,11,7,140
O=C(NN1C(=O)/C(=C/c2ccc(O)c(O)c2)SC1=S)c1ccccc1,-31,-2,13*,322
Cc1ccc(NC(=O)c2ccc(NS(=O)(=O)c3cccc4cccnc34)cc2)cc1,-2,10,28*,110
CC(=O)Nc1sc(NC(=O)c2ccccc2)nc1-c1cccs1,5,16,18*,403
Cc1ccccc1N1C(S)=C(C#N)C(=O)NC12CCCCC2,14,86*,-9,216
COc1cc(C2/C(=C(\O)c3ccc4c(c3)OCCO4)C(=O)C(=O)N2Cc2ccco2)cc(OC)c1OC (stereo not given),-2,6,0,374
CCc1noc(C)c1C(=O)NNC(=O)c1cc(OC)cc(OC)c1,-2,1,-2,i
O=C(Nc1ccc(C(F)(F)F)cc1)c1cc(S(=O)(=O)NCC2COc3ccccc3O2)ccc1F (stereo not given),1,15,32*,210
O=C(N/C(=C/C=C/c1ccccc1)C(=O)N1CCCCC1)c1ccc([N+](=O)[O-])cc1,1,6,-2,401
Cc1c(Cl)cccc1NC(=O)COC(=O)CCc1nc2ccccc2n1-c1ccccc1,-2,1,25*,143
CCC(C)(C)NC(=S)Nc1ccc(-c2nc3ccc(C)cc3s2)cc1,-5,0,31*,0
COc1ccc(C(=O)Nc2ccncc2)cc1S(=O)(=O)N1CCOCC1,-4,0,-1,280
CC1(C)CC2CC(C)(CN2C(=O)COC(=O)c2cccc([N+](=O)[O-])c2)C1 (stereo not given),4,-8,11*,886
O=C(NNC(=S)NC(=O)c1ccccc1[N+](=O)[O-])c1ccccc1[N+](=O)[O-],27,2,0,383
CCc1ccccc1NC(=O)C(Cc1ccccc1)c1nn[nH]n1 (stereo not given),0,-4,-1,104
Cn1cnc([N+](=O)[O-])c1S(=O)(=O)Oc1ccc(Cl)cc1,/,12,0,/
Cc1cc(NC(=O)/C=C/c2cccc(F)c2)n(-c2nc3ccccc3[nH]2)n1,10,10,5,302
O=C(CCCc1c[nH]c2ccccc12)Nc1ccc2ccccc2c1,0,15,24*,189
CCOc1ccc(OCC)c(NC(=O)CN2CCN(c3cccc(C)c3C)CC2)c1,-3,-2,11*,364
CSc1ccccc1NC(=O)CO/N=C(\C)c1cc2ccccc2o1,4,21,11*,468
CCN1CCN(S(=O)(=O)c2ccc(Cl)c(C(=O)Oc3ccc(CC(=O)OC)cc3)c2)CC1,/,2,0,/
C=CCOc1ccc(/C=C/C(=O)OCC(=O)NCCCc2ccccc2)cc1,16,-3,15*,145

# Screening data from PubChem BioAssay.
